# Measurements gathered from unrelated publications.
# Target: NT-3 growth factor receptor (NTRK3, Homo sapiens, UniProt Q16288)
Compound,assay,setting,quantity,result
O=C(Nc1cccc(C(=O)Nc2ccc3[nH]ncc3c2)c1)Nc1ccccc1F,"enzyme activity, inhibitor, FRET",1 µM,inhibition,26.3%
NS(=O)(=O)c1cc(NC(=O)Cc2ccccc2)ccc1Oc1cccc(Cl)c1,"cell-free assay, competition with immobilised ligand",1 µM,remaining binding,87%
Cc1cc(NC(=O)c2cccc3cc(-c4cccc5[nH]nc(N)c45)ccc23)ccc1F,"enzyme activity, inhibitor",0.1 µM,activity vs control,90%
COc1cc2ncnc(Nc3ccc(F)c(Cl)c3)c2cc1OCCCN1CCOCC1,cell-free assay,0.5 µM,remaining signal,103%
Cc1sc(C(=O)NC2COC2)cc1-n1cc(NC(=O)Nc2c(F)cccc2Cl)cn1,"enzyme activity, inhibitor",10 µM,remaining activity,86%
Cc1ccc(Nc2nccc(N(C)c3ccc4c(C)n(C)nc4c3)n2)cc1S(N)(=O)=O,cell-free assay,0.5 µM,remaining signal,87.8%
CC(C)(C)c1nc(-c2cccc(NS(=O)(=O)c3c(F)cccc3F)c2F)c(-c2ccnc(N)n2)s1,"enzyme activity, inhibitor, radiometric",1 µM,remaining activity,93%
CCCCN(CCCC)C(=O)CN1C[C@H](c2cc(OC)c3c(c2)OCO3)[C@@H](C(=O)O)[C@@H]1CC(C)(C)CCC,"cell-free assay, competition with immobilised ligand",1 µM,remaining binding,50.5%
O=C(Nc1cnn2ccc(N3CCC[C@@H]3c3cc(F)ccc3F)nc12)N1CC[C@H](O)C1,"enzyme activity, inhibitor, FRET",1 µM,inhibition,100%
Nc1ncnc2occ(-c3ccc(NC(=O)Nc4cc(C(F)(F)F)ccc4F)cc3)c12,cell-free assay,20 µM,remaining signal,0.25%
O=C(Nc1ccccc1)Nc1cccc(C(=O)Nc2ccc3[nH]ncc3c2)c1,"enzyme activity, inhibitor, FRET",1 µM,inhibition,12.7%
CN(C)C(=O)Cn1cc(-c2nc([C@@](C)(c3ccc(-c4cnc(N)nc4)cc3)C3CC3)no2)cn1,"cell-free assay, competition with immobilised ligand",1 µM,remaining binding,92%
O=C1NC(=O)c2cc(Nc3ccc(F)cc3)c(Nc3ccc(F)cc3)cc21,cell-free assay,0.5 µM,remaining signal,95.6%
CN(C(=O)c1ccccc1)c1cc(N(C)c2ccc3c(c2)CCc2ccc(C(=O)NCCN4CCOCC4)cc2C3=O)ccc1F,"cell-free assay, competition with immobilised ligand",1 µM,remaining binding,90%
CN1CCN(c2ccc(C(=O)Nc3n[nH]c4ccc(Cc5cc(F)cc(F)c5)cc34)c(NC3CCOCC3)c2)CC1,"enzyme activity, inhibitor, FRET",1 µM,inhibition,99.8%
C[C@@H]1CCN(C(=O)CC#N)C[C@@H]1N(C)c1ncnc2[nH]ccc12,cell-free assay,0.5 µM,remaining signal,90%
O=C(NC[C@@H]1[C@H]2CN(C(=O)OCc3cc(C(F)(F)F)cc(C(F)(F)F)c3)C[C@@H]12)c1ccc2[nH]nnc2c1,"cell-free assay, competition with immobilised ligand",1 µM,remaining binding,91%
O=C(Nc1ccc(I)cc1)Nc1cccc(C(=O)Nc2ccc3[nH]ncc3c2)c1,"enzyme activity, inhibitor, FRET",1 µM,inhibition,14.6%
Cc1c(NC(=O)c2cc(C(N)=O)nc3cc(F)ccc23)c(C(F)(F)F)nn1Cc1ccc(C(C)(C)C)cc1,"cell-free assay, competition with immobilised ligand",1 µM,remaining binding,100%
O=C(Nc1cccc(C(=O)Nc2ccc3[nH]ncc3c2)c1)Nc1ccccc1Cl,"enzyme activity, inhibitor, FRET",1 µM,inhibition,27.4%
O=C(Nc1cnn(-c2csc(C(=O)NC3COC3)c2)c1)Nc1ccccc1Cl,"enzyme activity, inhibitor",5 µM,remaining activity,64.3%
CS(=O)(=O)NCC[C@H](NC(=O)c1cncc2c1cnn2-c1ccc(F)cc1)c1ccnc(S(C)(=O)=O)c1,"cell-free assay, competition with immobilised ligand",1 µM,remaining binding,100%
O=C(Nc1cccc(F)c1)Nc1cccc(C(=O)Nc2ccc3[nH]ncc3c2)c1,"enzyme activity, inhibitor, FRET",1 µM,inhibition,17%
CN(C)c1ncnc(-c2ccc3nc(Nc4cc(CN5CCN(C(=O)CC(F)(F)F)CC5)ccn4)[nH]c3c2)c1Cl,"cell-free assay, competition with immobilised ligand",1 µM,remaining binding,61%
Cc1ccc(NC(=O)c2ccc(C)c(C(F)(F)F)c2)cc1C#Cc1nn(C2CCC(O)CC2)c2ncnc(N)c12 (stereo not shown),cell-free assay,10 µM,remaining signal,17%
